High-throughput results: PubChem, several laboratories
GRK2 aptamer HTS – human GRK2 inhibition via aptamer displacement; bead flow cytometry, FAM-aptamer displacement from GRK2; inhibition of aptamer binding, % at 10 µM; 330,000 tested, 0.59% active; AID 488847;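 active = inhibition of aptamer binding above 40%, roughly 3 SD of noise, on plates passing a quality check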;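 note: median bead fluorescence of bound FAM aptamer so fluorescent compounds give negative values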
T cell HTS – T cell immune modulation candidate; 330,000 tested, 0.068% active; response (vesicle binding), % at 7 µM; 2C CD8+ T cell-vesicle binding, flow cytometry; hits give low values;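 active = response, share of CD8 T cells binding vesicles, and their 90th percentile fluorescence all below set limits, cut at about 80% in these data, passing the limit was not always enough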;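 note: values below 100% mean blocked vesicle binding to the CD8+ T cells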
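Incubation: binding step 1.5 h, 37 °C, antibody labelling 20 min, ice; system: murine 2C transgenic CD8+ T lymphocytes; technique: cytometric PE anti-B7-1 and Alexa647 anti-CD8 signals after 1% paraformaldehyde fixation; also added: QL9-charged Drosophila Ld/ICAM-1/B7-1 vesicles; control set: naked versus QL9-loaded vesicles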
EBV gp42 block – inhibitors of Epstein-Barr virus glycoprotein 42; Fluorescence polarization binding assay, mP read-out; inhibition, % (tested at 21.74 µM); 220,000 tested, 0.42% active; in the data active = inhibition above about 50%
Target sequence (Q1HVG2 whole entry, looked up): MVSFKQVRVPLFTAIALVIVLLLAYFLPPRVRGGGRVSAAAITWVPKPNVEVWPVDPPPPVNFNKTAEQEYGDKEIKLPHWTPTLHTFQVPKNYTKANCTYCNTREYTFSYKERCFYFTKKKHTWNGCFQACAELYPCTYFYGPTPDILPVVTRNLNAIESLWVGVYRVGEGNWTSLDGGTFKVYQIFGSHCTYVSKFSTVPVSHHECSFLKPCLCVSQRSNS
MEX-5 binding – C. elegans MEX-5 TCR-2 RNA binding activity; MEX-5/FITC-TCR2 RNA binding, fluorescence polarization; hits give low values; activity score (negative = inhibition of binding), % at 10 µM; 300,000 tested, 0.38% active; AID 1832;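 active = inhibition past about -25% in most replicates, and total fluorescence under double the plate's negative control median, limit read from the data; inconclusive = replicates evenly split on the limit, or fluorescence at least double controls; inactive = too little inhibition in most replicates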
Target sequence (Q9XUB2 whole entry, looked up): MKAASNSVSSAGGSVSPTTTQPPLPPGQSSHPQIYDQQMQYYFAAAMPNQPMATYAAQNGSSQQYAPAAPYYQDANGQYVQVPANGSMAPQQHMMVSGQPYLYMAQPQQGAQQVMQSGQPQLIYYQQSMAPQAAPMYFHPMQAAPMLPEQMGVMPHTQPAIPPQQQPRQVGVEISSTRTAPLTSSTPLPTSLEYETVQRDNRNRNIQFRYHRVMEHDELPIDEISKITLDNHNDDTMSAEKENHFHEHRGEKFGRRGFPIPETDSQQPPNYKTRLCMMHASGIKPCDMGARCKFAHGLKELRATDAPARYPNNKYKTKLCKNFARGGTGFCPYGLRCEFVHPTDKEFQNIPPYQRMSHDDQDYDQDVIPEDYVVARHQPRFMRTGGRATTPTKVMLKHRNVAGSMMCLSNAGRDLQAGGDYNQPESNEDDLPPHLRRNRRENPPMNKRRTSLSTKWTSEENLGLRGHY
LANA DNA inh – inhibitors of KSHV LANA C-terminal domain DNA binding; MBP-C-LANA/FAM-LBS DNA binding, fluorescence polarization; inhibition, % at 9 µM; 340,000 tested, 0.078% active;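 active = highest replicate inhibition at or above 60% at 9 µM, even if other replicates fall short; inactive = all replicates below 60% inhibition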
Keap1 Nrf2 FP – inhibitors of human Keap1-Nrf2 protein-protein interaction; 340,000 tested, 0.15% active; inhibition, % at 9.4 µM; AID 504523; Keap1 Kelch-Nrf2 peptide fluorescence polarization, 1536-well; Q14145; in the data active = inhibition above about 12%; inconclusive = no clear call, values can overlap the other calls; inactive = below about 7.3%;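 note: human Keap1 Kelch domain with fluorescein labeled Nrf2 9mer peptide probe; higher means more block of Keap1 binding to Nrf2 peptide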
Hits are given with their value; . = inactive; ? = inconclusive; / = no result given. The list is not random: actives were taken first. Their share in the collection is about 1.3%.

SMILES | GRK2 aptamer HTS | T cell HTS | EBV gp42 block | MEX-5 binding | LANA DNA inh | Keap1 Nrf2 FP
COc1ccc(/C(C#N)=C/c2ccccn2)cc1 | . | . | . | . | . | .
Cc1ccc(C(=O)NCC(C)(C)N2CCOCC2)s1 | . | . | . | . | . | .
COc1ccc(OC(=O)C2CC(=O)N(c3ccc(C)cc3)C2)cc1 (stereo unspecified) | . | . | . | . | . | .
C/C=C(\C)C(=O)OC1c2c(ccc3ccc(=O)oc23)OC(C)(C)C1OC(C)=O (stereo unspecified) | . | . | . | . | . | .
Nc1c(S(=O)(=O)c2ccccc2)c2nc3ccccc3nc2n1Cc1ccco1 | . | . | 62 | . | . | .
CCOC(=O)N1CCN(C(=O)c2ccccc2Oc2ccccc2)CC1 | . | . | 130.3 | . | . | .
CC(C(=O)Nc1nc2ccccc2[nH]1)N1C(=O)C2CC=CCC2C1=O (stereo unspecified) | . | . | . | . | . | .
COc1cccc(=O)c2c(C)n(-c3ccc(C(=O)O)cc3)c(C)c12 | . | . | . | . | . | .
O=C(Nc1ccccc1N1CCCCC1)c1ccc(F)c(S(=O)(=O)N2CCOCC2)c1 | . | . | / | . | . | .
Nc1nc(NCc2ccccc2)nc(NCCO)c1[N+](=O)[O-] | . | . | . | . | . | .
Cc1ccc(C2=NN(C(=O)CCCC(=O)O)C(c3ccc4c(c3)OCO4)C2)cc1 (stereo unspecified) | / | . | / | . | . | .
O=C(CCC1COc2ccccc2O1)NCC1COc2ccccc2O1 (stereo unspecified) | . | . | . | . | . | .
CCOC(=O)C1C(=O)C=C(/C=C/c2ccc(N(C)C)cc2)CC1c1ccccc1 (stereo unspecified) | . | . | 103 | ? | . | .
Cc1ccccc1C1=C/C(=C(\SS/C(C(=O)c2ccc(OCC(=O)O)c(Cl)c2Cl)=C2\C=C(c3ccccc3C)SS2)C(=O)c2ccc(OCC(=O)O)c(Cl)c2Cl)SS1 | / | / | / | / | 100 | .
CCOc1ccc2c(c1)/C(=C(\C(Cl)=C(Cl)Cl)[N+](=O)[O-])N2 | . | . | . | -44 | . | .
CCCOc1ccc(C(=O)CCC(=O)OCC(=O)Nc2ccc(OCC)cc2)cc1 | 85 | . | . | . | / | /
Cc1ccc(C)n1-c1cc(S(=O)(=O)N2CCOCC2)ccc1N1CCCC1 | . | . | 95.5 | . | . | .
CCCCOc1ccc2c(c1)/C(=C(\C(Cl)=C(Cl)Cl)[N+](=O)[O-])N2 | . | . | 56 | -59 | . | .
O=C(O)/C=C/C(=O)Nc1ccccc1SC(F)(F)C(F)(F)C(F)(F)F | . | . | . | . | . | .
O=C(Nc1nc2c(F)c(F)c(F)cc2s1)c1ccco1 | . | . | / | . | . | .
CC[C@]12c3[nH]c4cc(-c5ccco5)ccc4c3CCN1C(=O)[C@@H](CC(=O)NCCc1ccccn1)C[C@@H]2C(=O)N1CCN(C(=O)c2ccco2)CC1 | 43.0 | / | / | / | . | .
COC(=O)NNC(=O)COc1ccc(Br)c(C)c1 | . | . | . | . | . | .
N#C/C(=C(/O)c1cc2ccccc2o1)c1nc2ccccc2s1 | . | . | . | -33 | . | .
Cc1nc(-c2nc(-c3c(C(=O)NN)noc3C)cs2)cs1 | . | . | . | . | . | .
Cc1ccc2cc(/C=C3\N=C(c4ccccc4)OC3=O)c(N3CCOCC3)nc2c1 | . | . | 157.5 | -33.8 | / | /
SMILES | GRK2 aptamer HTS | T cell HTS | EBV gp42 block | MEX-5 binding | LANA DNA inh | Keap1 Nrf2 FP
O=C(NN1C(=O)/C(=C/C=C/c2ccccc2)SC1=S)c1ccncc1 | . | . | . | . | . | .
CCCN1CCN(C2CCCCC2NS(=O)(=O)c2ccc(Cl)cc2)CC1 (stereo unspecified) | . | . | / | . | . | .
O=C(/C=C/c1ccc(Cl)cc1)N1CCN(Cc2ccccc2)CC1 | 44.0 | . | / | . | . | .
C#CCOCCOCCOCCNc1nc(N2CCN(C(=O)[C@H]([C@@H](C)CC)n3cc([C@@H](N)CO)nn3)CC2)nc(N2CCN(C(=O)[C@H]([C@@H](C)CC)n3cc([C@@H](N)CC(C)C)nn3)CC2)n1 | . | . | . | -38.4 | . | .
CC1=CC(=C(C#N)c2nc3ccccc3s2)C=C(C)N1Cc1ccco1 | . | / | 157 | . | . | .
O=C1CN(C(=O)CNCc2ccc(Cl)cc2)c2ccccc2N1 | . | . | . | . | . | .
N#CC1=C(N)C(C#N)(C#N)[C@H](c2ccoc2)[C@H]2CN(Cc3ccccc3)CC=C12 | . | . | 90 | -46 | . | .
COc1ccc(NCc2nnc(SCC(=O)NNC(=O)c3ccc(C)cc3)n2C)cc1 | . | . | . | . | . | .
O=C(Cn1cnc([N+](=O)[O-])c1)c1ccc(Cl)cc1 | . | . | / | . | . | .
Cc1nn(-c2ccccc2)c(N2CCCC2)c1/C=C1\N=C(c2ccccc2)OC1=O | . | . | 116.8 | . | . | .
O=C(Oc1cccc2ccccc12)c1ccccc1 | / | / | / | / | . | .
Nc1ccc(-c2nc3ccc(C(=O)O)cc3s2)cc1 | . | . | 98.8 | . | . | .
CC(C)NC(=S)NCc1cccnc1 | 99.0 | . | . | . | . | .
O=C(Nc1ccc(F)c(F)c1)c1ccc(F)c(S(=O)(=O)N2CCC3(CC2)OCCO3)c1 | . | . | . | . | . | .
CC(=O)N1C(=O)c2cccc3cccc(c23)C(=O)N1C(C)=O | . | . | . | . | / | /
Cc1ccc2[nH]c3c(=O)n(CC(=O)NCCCN(C)Cc4ccccc4)ncc3c2c1 | . | . | / | . | . | .
Oc1ccc(N=Nc2n[nH]c(-c3ccccc3)n2)cc1 | . | . | . | -37 | . | .
CC1CCN(S(=O)(=O)N2CCCC(C(=O)NCc3ccccc3Cl)C2)CC1 (stereo unspecified) | . | . | / | . | . | .
CCCNC(=O)Cn1c(=O)/c(=C\c2ccc(-c3cccc([N+](=O)[O-])c3)o2)s/c1=C\C(=O)C(C)(C)C | . | . | 68.7 | . | . | .
CCCCc1nn2c(N)c(/C=C3\C=Nc4ccccc43)c(=O)nc2s1 | . | . | . | . | . | .
O=C1SC(SCc2ccccc2)=N/C1=C\c1ccc(C(=O)O)cc1 | . | . | . | -58.2 | . | .
O=C(CSc1ccsc1[N+](=O)[O-])Nc1cccc(F)c1 | / | / | 62 | . | . | .
CCc1cc(CNC(=O)c2ccc(OC3CCN(CCc4ccccc4)CC3)cc2)on1 | 49.0 | . | / | . | . | .
COc1ccc(Cn2nnnc2C(c2cccs2)N2CCCCCC2)cc1 (stereo unspecified) | . | 52.3 | . | . | . | .
CC(=O)Nc1ccc(NC(=O)COC(=O)c2ccc(S(=O)(=O)N(C)c3ccccc3)cc2)cc1 | / | / | / | / | . | .
COc1ccc(C2C(C(=O)c3cccs3)=C(O)C(=O)N2c2nnc(C)s2)cc1OC (stereo unspecified) | . | . | 91.0 | -59.9 | . | ?
O=c1c2ccccc2nc2n1CC/C2=C\c1ccccc1[N+](=O)[O-] | / | / | 65.8 | / | / | /
COc1cccc2c1C(=O)c1c(O)c3c(c(O)c1C2=O)CC(O)(C(C)=O)CC3OC1CC(O)C(O)C(C)O1 (stereo unspecified) | / | / | / | / | 110.5 | 19.6
COc1ccc(C2=CC3=C(Br)C(=O)C(C)(OC(=O)c4ccc(Cl)nc4)C(=O)C3=CO2)cc1 (stereo unspecified) | . | . | . | -30 | / | /
CCOc1cccc(=O)c2c(C)n(-c3ccc(C(=O)O)cc3)c(C)c12 | . | . | . | -36 | . | .
